# Data taken from ChEMBL document CHEMBL2321795, “Solubility-driven optimization of (pyridin-3-yl) benzoxazinyl-oxazolidinones leading to a promising antibacterial agent” (J Med Chem, 2013).
# Tests used:
# Type in all cases: functional
# [1] = test system: Staphylococcus aureus; experiment: Antibacterial activity against methicillin-sensitive Staphylococcus aureus after 16 hrs by NCCLS agar dilution method
# In short: (§1)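 Agar dilution MIC. Stocks were 320 μg/mL in 50% aqueous DMSO, 2-fold serially diluted in sterile water, then diluted 10-fold into Mueller–Hinton agar to give 16–0.03125 μg/mL final. Organisms were grown in MH broth at 35 °C for 8 h and adjusted to 0.5 McFarland. They were spotted onto drug-containing plates with a multipoint inoculator and incubated at 35 °C for 16 h. Linezolid was the positive control.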
# [2] = test system: Staphylococcus aureus; experiment: Antibacterial activity against methicillin-resistant Staphylococcus aureus after 16 hrs by NCCLS agar dilution method; in short: as §1
# [3] = test system: Staphylococcus epidermidis; experiment: Antibacterial activity against methicillin-resistant Staphylococcus epidermidis after 16 hrs by NCCLS agar dilution method; in short: as §1
# [4] = test system: Streptococcus pneumoniae; experiment: Antibacterial activity against penicillin-resistant Streptococcus pneumoniae after 16 hrs by NCCLS agar dilution method; in short: as §1
# [5] = test system: Enterococcus faecalis; experiment: Antibacterial activity against Enterococcus faecalis after 16 hrs by NCCLS agar dilution method
# In short: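 Agar dilution MIC per NCCLS, 6 E. faecalis strains. Stock was 320 μg/mL in 50% water/DMSO, serially 2-fold diluted in sterile water, then 10-fold into Mueller–Hinton agar to give 16–0.03125 μg/mL final. Inocula came from MH broth cultures grown 8 h at 35 °C, adjusted to 0.5 McFarland and spotted by multipoint inoculator. Plates were read after 16 h at 35 °C.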
# [6] = test system: Staphylococcus epidermidis; experiment: Antibacterial activity against methicillin-sensitive Staphylococcus epidermidis after 16 hrs by NCCLS agar dilution method; in short: as §1
# [7] = test system: Staphylococcus aureus; experiment: Antibacterial activity against linezolid-resistant Staphylococcus aureus after 16 hrs by NCCLS agar dilution method; in short: as §1
# [8] = test system: Staphylococcus epidermidis; experiment: Antibacterial activity against linezolid-resistant Staphylococcus epidermidis after 16 hrs by NCCLS agar dilution method; in short: as §1
# [9] = test system: Enterococcus faecium; experiment: Antibacterial activity against linezolid-resistant Enterococcus faecium after 16 hrs by NCCLS agar dilution method; in short: as §1
# [10] = test system: Enterococcus faecalis; experiment: Antibacterial activity against linezolid-resistant Enterococcus faecalis after 16 hrs by NCCLS agar dilution method; in short: as §1
# [11] = test system: Staphylococcus aureus; experiment: Antibacterial activity against Staphylococcus aureus ATCC 29213 after 16 hrs by NCCLS agar dilution method; conditions: ATCC 29213, 16 h; in short: as §1
SMILES,MIC [1],MIC [2],MIC [3],MIC [4],MIC [5],MIC [6],MIC [7],MIC [8],MIC [9],MIC [10],MIC [11]
O=C1O[C@@H](CO)[C@@H]2COc3cc(-c4ccc(C(O)C5CC5)nc4)ccc3N12 (stereo partly specified),1 µg/mL,1 µg/mL,1 µg/mL,1 µg/mL,2 µg/mL,0.5 µg/mL,–,–,–,–,–
O=C1O[C@@H](CO)[C@@H]2COc3cc(-c4ccc(C5(O)CCCC5)nc4)ccc3N12,2 µg/mL,1 µg/mL,1 µg/mL,2 µg/mL,2 µg/mL,1 µg/mL,–,–,–,–,–
O=C1O[C@@H](CO)[C@@H]2COc3cc(-c4ccc(C(O)CO)nc4)ccc3N12 (stereo partly specified),0.5 µg/mL,0.5 µg/mL,0.5 µg/mL,0.5 µg/mL,1 µg/mL,0.5 µg/mL,16 µg/mL,8 µg/mL,4 µg/mL,4 µg/mL,0.5 µg/mL
C[C@@H](O)C(O)c1ccc(-c2ccc3c(c2)OC[C@H]2[C@H](CO)OC(=O)N32)cn1 (stereo partly specified),2 µg/mL,2 µg/mL,1 µg/mL,2 µg/mL,4 µg/mL,1 µg/mL,–,–,–,–,–
O=C1O[C@@H](CO)[C@@H]2COc3cc(-c4ccc(N5CCC(O)CC5)nc4)ccc3N12,2 µg/mL,2 µg/mL,2 µg/mL,2 µg/mL,> 32 µg/mL,4 µg/mL,–,–,–,–,–
CC(=O)c1ccc(-c2ccc3c(c2)OC[C@H]2[C@H](CO)OC(=O)N32)cn1,2 µg/mL,2 µg/mL,4 µg/mL,8 µg/mL,2 µg/mL,4 µg/mL,–,–,–,–,–
CCO/N=C(\C)c1ccc(-c2ccc3c(c2)OC[C@H]2[C@H](CO)OC(=O)N32)cn1,> 32 µg/mL,–,–,> 32 µg/mL,> 32 µg/mL,> 32 µg/mL,–,–,–,–,–
NCc1ccc(-c2ccc3c(c2)OC[C@H]2[C@H](CO)OC(=O)N32)cn1,2 µg/mL,2 µg/mL,0.5 µg/mL,4 µg/mL,4 µg/mL,1 µg/mL,–,–,–,–,–
NC1(c2ccc(-c3ccc4c(c3)OC[C@H]3[C@H](CO)OC(=O)N43)cn2)CC1,2 µg/mL,1 µg/mL,1 µg/mL,1 µg/mL,2 µg/mL,1 µg/mL,–,–,–,–,–
CN1CCN(c2ccc(-c3ccc4c(c3)OC[C@H]3[C@H](CO)OC(=O)N43)cn2)CC1,2 µg/mL,4 µg/mL,4 µg/mL,4 µg/mL,2 µg/mL,2 µg/mL,–,–,–,–,–
CCN1CCN(c2ccc(-c3ccc4c(c3)OC[C@H]3[C@H](CO)OC(=O)N43)cn2)CC1,4 µg/mL,4 µg/mL,4 µg/mL,8 µg/mL,4 µg/mL,2 µg/mL,–,–,–,–,–
CN1CCC(Oc2ccc(-c3ccc4c(c3)OC[C@H]3[C@H](CO)OC(=O)N43)cn2)CC1,4 µg/mL,4 µg/mL,8 µg/mL,16 µg/mL,> 32 µg/mL,4 µg/mL,–,–,–,–,–
O=C1O[C@@H](CO)[C@@H]2COc3cc(-c4ccc(N5C[C@@H]6CCCN[C@@H]6C5)nc4)ccc3N12,4 µg/mL,8 µg/mL,4 µg/mL,8 µg/mL,16 µg/mL,4 µg/mL,–,–,–,–,–
CN1CCC[C@H]2CN(c3ccc(-c4ccc5c(c4)OC[C@H]4[C@H](CO)OC(=O)N54)cn3)C[C@H]21,8 µg/mL,8 µg/mL,8 µg/mL,> 32 µg/mL,> 32 µg/mL,4 µg/mL,–,–,–,–,–
CC(C)N1CCN(c2ccc(-c3ccc4c(c3)OC[C@H]3[C@H](CO)OC(=O)N43)cn2)C(=O)C1,2 µg/mL,2 µg/mL,2 µg/mL,4 µg/mL,16 µg/mL,2 µg/mL,–,–,–,–,–
CN1CCN(c2ccc(-c3ccc4c(c3)OC[C@H]3[C@H](CO)OC(=O)N43)cn2)C(=O)C1,2 µg/mL,2 µg/mL,2 µg/mL,4 µg/mL,16 µg/mL,2 µg/mL,–,–,–,–,–
O=C1COCCN1c1ccc(-c2ccc3c(c2)OC[C@H]2[C@H](CO)OC(=O)N32)cn1,2 µg/mL,1 µg/mL,2 µg/mL,2 µg/mL,2 µg/mL,2 µg/mL,–,–,–,–,–
O=C1OCCN1c1ccc(-c2ccc3c(c2)OC[C@H]2[C@H](CO)OC(=O)N32)cn1,0.5 µg/mL,0.5 µg/mL,0.5 µg/mL,0.5 µg/mL,1 µg/mL,0.5 µg/mL,16 µg/mL,2 µg/mL,4 µg/mL,4 µg/mL,0.5 µg/mL
